Data on 5 molecules can be found in ChEMBL document CHEMBL3576779, “Cyclic colisporifungin and linear cavinafungins, antifungal lipopeptides isolated from Colispora cavincola” (J Nat Prod, 2015).

In brackets after ≈: the same amount, converted by molar mass. Activity calls are given as the source filed them. Non-standard residues stand in square brackets, D forms with d. Residues, ends and D or L forms follow the SMILES beside them. *: point of attachment. Pro(4R-Me) = C[C@H]1CN[C@H](C(=O)O)C1; Oleoyl = CCCCCCCC/C=C\CCCCCCCC(=O)*; hSer = N[C@@H](CCO)C(=O)O; Alaol = C[C@@H](CO)N*

For assay [1], the system named is Pichia kudriavzevii. Put plainly: Antifungal activity against Candida krusei ATCC 6258 after 24 hrs by 2-fold serial dilution method. It counts as functional. Conditions: ATCC 6258, 24 h. An outline of the steps:
(§1)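 Cells were inoculated at 10^5 CFU/mL into 2-fold serial compound dilutions in growth medium and incubated at 37 °C. The MIC was recorded after 24 h as the lowest concentration inhibiting visible growth. Where given, the MIC80 is 80% inhibition, reported as prominent inhibition.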

The test system of assay [2] is Candida albicans. Put plainly: Antifungal activity against Candida albicans MY1055 after 24 hrs by 2-fold serial dilution method. Format: functional. Conditions: MY1055, 24 h. An outline of the steps:
as §1

Assay [3] relates to Candida tropicalis. Put plainly: Antifungal activity against Candida tropicalis ATCC 750 after 24 hrs by 2-fold serial dilution method. Conditions: ATCC 750, 24 h. It counts as functional. An outline of the steps:
as §1

The test system of assay [4] is Candida albicans. Put plainly: Antifungal activity against Candida albicans MY1055 after 24 hrs by 2-fold serial dilution method in presence of 50% mouse serum. Format: functional. Conditions: MY1055, 24 h.
Assay [5] concerns Nakaseomyces glabratus. Put plainly: Antifungal activity against Candida glabrata ATCC 90030 after 24 hrs by 2-fold serial dilution method. It counts as functional. Conditions: ATCC 90030, 24 h. An outline of the steps:
as §1

The subject of assay [6] is Aspergillus fumigatus. Put plainly: Antifungal activity against Aspergillus fumigatus MF5668 after 48 hrs by 2-fold serial dilution method. It counts as functional. Conditions: MF5668, 48 h. An outline of the steps:
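Broth microdilution MIC test: the inoculum was 10^5 CFU/mL, with a 2-fold serial dilution of compound in growth medium at 37 °C. The MIC was read after 48 h incubation as the lowest concentration inhibiting visible growth. Where given, the MIC80 is 80% inhibition, reported as prominent inhibition.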

Assay [7] deals with Clavispora lusitaniae. Put plainly: Antifungal activity against Clavispora lusitaniae ATCC 34449 after 24 hrs by 2-fold serial dilution method. Conditions: ATCC 34449, 24 h. Format: functional. An outline of the steps:
as §1

For assay [8], the system named is Candida parapsilosis. Put plainly: Antifungal activity against Candida parapsilosis ATCC 22019 after 24 hrs by 2-fold serial dilution method. Conditions: ATCC 22019, 24 h. Format: functional. An outline of the steps: as §1
The subject of assay [9] is Candida albicans. Put plainly: Antifungal activity against Candida albicans MY1055 after 24 hrs by resazurin test in presence of caspofungin. It counts as functional. Conditions: MY1055, 24 h. An outline of the steps:
(§2)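 Tested with and without sublethal caspofungin (0.015 μg/mL for A. fumigatus, 0.03 μg/mL for C. albicans) at 37 °C for 24 h. Resazurin 0.002% added 3–4 h before reading; fluorescence read at ex 570/em 615 nm. C. albicans was grown overnight in SDB, set to OD600 0.25 in RPMI-modified medium (pH 7.1) and diluted 1:10. Run in triplicate.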

The test system of assay [10] is Aspergillus fumigatus. Put plainly: Antifungal activity against Aspergillus fumigatus ATCC 46645 after 24 hrs by resazurin test in presence of caspofungin. Conditions: ATCC 46645, 24 h. It counts as functional. An outline of the steps:
as §2

The test system of assay [11] is Nakaseomyces glabratus. Put plainly: Antifungal activity against Candida glabrata MY992 at 8 ug/ml after 24 hrs by resazurin test. Format: functional, organism-based. A general note: Alamar Blue is a resazurin reagent that responds to reducing activity.
For assay [12], the system named is Candida albicans. Put plainly: Potentiation of caspofungin-induced antifungal activity against Candida albicans MY1055 at 1 ug/ml after 24 hrs by checkerboard method. It counts as functional, organism-based. An outline of the steps: (§3)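 Checkerboard of double dilutions: caspofungin at final 0.24–0.00018 μg/mL (columns) crossed with test compound at final 8–0.015 μg/mL (rows) in the central 80 wells of one plate. Caspofungin dose–response curves gave IC50 values at each compound level.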

Assay [13] has as its system Candida albicans. Put plainly: Antifungal activity against Candida albicans MY1055 at 8 ug/ml after 24 hrs by resazurin test. Format: functional, organism-based. An outline of the steps: as §2
Assay [14] has as its system Aspergillus fumigatus. Put plainly: Potentiation of caspofungin-induced antifungal activity against Aspergillus fumigatus ATCC 46645 at 2 ug/ml after 24 hrs by checkerboard method relative to control. Format: functional. An outline of the steps:
as §3

The test system of assay [15] is Aspergillus fumigatus. Put plainly: Antifungal activity against Aspergillus fumigatus ATCC 46645 at 8 ug/ml after 24 hrs by resazurin test. Format: functional, organism-based. An outline of the steps: as §2
In assay [16] the test system is Aspergillus fumigatus. Put plainly: Antifungal activity against Aspergillus fumigatus ATCC 46645 assessed as growth inhibition after 24 hrs by checkerboard method. It counts as functional, organism-based. Conditions: ATCC 46645, 24 h. An outline of the steps: as §3

As for `CCCCCCCC/C=C\CCCCCCCC(=O)N[C@H](C(=O)N1C[C@H](C)C[C@H]1C(=O)N[C@H](C(=O)N[C@@H](CCO)C(=O)N[C@@H](C)C=O)C(C)C)[C@@H](C)O` (Oleoyl-T[Pro(4R-Me)]V[hSer]A-aldehyde), the MIC (usually the smallest concentration in the dilution series that meets the test's criterion for growth inhibition) in [1] was 2 µg/mL (≈ 2.67 µM); in assay [2], 2 µg/mL (≈ 2.67 µM); in [3], 0.5 µg/mL (≈ 0.667 µM); in assay [4], more than 32 µg/mL; in [5], 2 µg/mL (≈ 2.67 µM); in [6] it was more than 32 µg/mL. Also, the MIC in [7] and in [8] was 2 µg/mL (≈ 2.67 µM) throughout. Also, the MIC80 (as a rule, the lowest concentration that inhibits either 80% of growth or 80% of the strains tested, depending on the study) in assay [6] is 8 µg/mL (≈ 10.7 µM).
In the case of `CCCCCCCC/C=C\CCCCCCCC(=O)N[C@H](C(=O)N1C[C@H](C)C[C@H]1C(=O)N[C@H](C(=O)N[C@@H](CCO)C(=O)N[C@@H](C)CO)C(C)C)[C@@H](C)O` (Oleoyl-T[Pro(4R-Me)]V[hSer]-Alaol), the MIC in [1], in assay [2], in assay [3], in assay [5], in assay [7] and in assay [8] was more than 32 µg/mL throughout.
Regarding `CCCCCCCCCCCC(=O)N[C@@H](CCC(N)=O)C(=O)N[C@@H]1C(=O)NCCC(=O)N[C@H](Cc2c[nH]c3ccccc23)C(=O)N[C@@H](CO)C(=O)N[C@H](Cc2ccccc2)C(=O)O[C@@H]1C`, the minimal inhibitory concentration (MIC) in [9] turned out to be 2 µg/mL; in [10] it was 4 µg/mL. Moreover, the outcome in [11], in assay [13] and in assay [15] was inactive. In assay [12], the result was Active. The “fold change (FC)” value in assay [14] was determined as 5.3.
With `CCCCCCCC/C=C\CCCCCCCC(=O)N[C@H](C(=O)N1C[C@H](C)C[C@H]1C(=O)N[C@H](C(=O)N[C@@H](CCOC(C)=O)C(=O)N[C@@H](C)C=O)C(C)C)[C@@H](C)O` (Oleoyl-T[Pro(4R-Me)]V[hSer](Ac)A-aldehyde), the MIC in assay [1] was 4 µg/mL (≈ 5.05 µM); in assay [2], 2 µg/mL (≈ 2.53 µM); in assay [3] it was 0.5 µg/mL (≈ 0.631 µM); in assay [4], more than 32 µg/mL; in assay [5], 2 µg/mL (≈ 2.53 µM); in assay [6], more than 32 µg/mL. In addition, the MIC in assay [7] and in assay [8] was 2 µg/mL (≈ 2.53 µM) in each case. Moreover, in assay [6], the MIC80 is 8 µg/mL (≈ 10.1 µM).
In the case of `CC[C@H](C)C[C@H](C)CCCCCCCCC(=O)N[C@H]1C[C@@H](O)[C@@H](NCCN)NC(=O)[C@@H]2[C@@H](O)CCN2C(=O)[C@H]([C@H](O)CCN)NC(=O)[C@H]([C@H](O)[C@@H](O)c2ccc(O)cc2)NC(=O)[C@@H]2C[C@@H](O)CN2C(=O)[C@H]([C@@H](C)O)NC1=O` [CASPOFUNGIN], the IC50 (in general, the midpoint of a concentration-inhibition curve) in assay [16] worked out at 33 nM.
